The source made the active and inactive calls. The rule behind the calls is not given here.
What was measured:
[1] = target: T1, Prostaglandin E2 receptor EP2 subtype (Homo sapiens, UniProt P43116); test: Displacement of [3H]prostaglandin E2 from human EP2 receptor expressed in HEK293 cell membranes after 60 mins by liquid scintillation counting
[2] = target: T1, Prostaglandin E2 receptor EP2 subtype; test: Agonist activity at recombinant human EP2 receptor expressed in HEK293 cells assessed as induction of cAMP accumulation after 30 mins; assay type: functional, cell-based
How it was run: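 HEK293 cells stably expressing h-EP2 grown in MEM with 10% FBS, seeded at 2 × 10^4 cells/well. Next day switched to serum-free MEM with 500 µM IBMX (final) for 30 min at 37 °C, then test compound in DMSO added for 30 min at 37 °C. Cells lysed, cAMP quantified by EIA or HTRF kit.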

[3] = target: T2, Prostaglandin E2 receptor EP1 subtype (Homo sapiens, UniProt P34995); test: Displacement of [3H]prostaglandin E2 from recombinant human full length EP1 receptor expressed in Chem-1 cell membranes after 60 mins by liquid scintillation counting
T2 sequence (P34995 whole entry): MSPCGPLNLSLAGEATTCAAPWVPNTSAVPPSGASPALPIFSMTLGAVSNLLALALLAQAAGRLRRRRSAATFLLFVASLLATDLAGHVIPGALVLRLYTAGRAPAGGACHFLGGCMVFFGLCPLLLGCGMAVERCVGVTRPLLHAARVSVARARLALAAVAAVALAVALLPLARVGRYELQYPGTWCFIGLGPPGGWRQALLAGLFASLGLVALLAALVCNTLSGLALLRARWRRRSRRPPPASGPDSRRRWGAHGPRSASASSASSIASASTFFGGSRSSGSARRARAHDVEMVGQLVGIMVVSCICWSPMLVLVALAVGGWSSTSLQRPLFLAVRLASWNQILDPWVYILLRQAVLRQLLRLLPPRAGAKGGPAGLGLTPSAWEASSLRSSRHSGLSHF

Cynomolgus monkey [4] = test: Reduction of intraocular pressure in ocular normotensive cynomolgus monkey at 0.01% administered topically to the eyes once daily at around 5 pm from day 1 to day 14 and measured at 10 am at day 8 and 15 post dose; conditions: Macaca fascicularis
[5] = target: T3, Prostaglandin E2 receptor EP3 subtype (Homo sapiens, UniProt P43115); test: Displacement of [3H]prostaglandin E2 from recombinant human full length EP3 receptor expressed in Chem-1 cell membranes after 60 mins by liquid scintillation counting
T3 sequence (P43115 whole entry): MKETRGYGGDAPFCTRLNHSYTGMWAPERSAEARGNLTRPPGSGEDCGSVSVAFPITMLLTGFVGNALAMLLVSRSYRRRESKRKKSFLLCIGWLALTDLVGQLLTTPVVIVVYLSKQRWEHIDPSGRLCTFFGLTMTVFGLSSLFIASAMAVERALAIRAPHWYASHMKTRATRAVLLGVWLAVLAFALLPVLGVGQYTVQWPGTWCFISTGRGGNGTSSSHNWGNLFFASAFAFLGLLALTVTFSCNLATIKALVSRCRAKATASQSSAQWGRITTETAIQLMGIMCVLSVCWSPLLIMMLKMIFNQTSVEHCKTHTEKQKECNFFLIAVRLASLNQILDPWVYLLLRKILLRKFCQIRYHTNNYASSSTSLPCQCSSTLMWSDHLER

Cynomolgus monkey [6] = test: Reduction of intraocular pressure in ocular normotensive cynomolgus monkey administered topically to the eyes once daily at around 5 pm from day 1 to day 14 and measured at […] at day 8 and 15 post dose; assay type: functional, organism-based; conditions: Macaca fascicularis
[7] = Apparent permeability of the compound at 100 uM after 5 hrs by PAMPA; assay type: ADME
[8] = target: Prostaglandin E2 receptor EP4 subtype (Homo sapiens, UniProt P35408); test: Displacement of [3H]prostaglandin E2 from recombinant human full length EP4 receptor expressed in Chem-1 cell membranes after 60 mins by liquid scintillation counting
Cytochrome P450 2C19 = Cytochrome P450 2C19 (Homo sapiens, UniProt P33261); test: Inhibition of recombinant human CYP2C19 using 3-cyano-7-ethoxycoumarin fluorescent substrate in presence of NADPH-generating system after 15 mins; assay type: ADME
How it was run: (§1)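 Each recombinant human CYP isoform (3A4, 2D6, 2C9, 2C19, 1A2) tested for inhibition by compound.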

[9] = target: T1, Prostaglandin E2 receptor EP2 subtype; test: Potency index, ratio of CP-533,536 EC50 to compound EC50 for recombinant human EP2 receptor expressed in HEK293 cells by cAMP accumulation assay; assay type: functional, cell-based
Cytochrome P450 2C9 = Cytochrome P450 2C9 (Homo sapiens, UniProt P11712); test: Inhibition of recombinant human CYP2C9 using 7-methoxy-4-(trifluoromethyl)coumarin fluorescent substrate in presence of NADPH-generating system after 15 mins; assay type: ADME; how it was run: as §1
Cynomolgus monkey [10] = test: Reduction of intraocular pressure in ocular normotensive cynomolgus monkey at 0.3 to 1% administered topically to the eyes once daily at around 5 pm from day 1 to day 14 and measured at 10 am at day 8 and 15 post dose; conditions: Macaca fascicularis
Cytochrome P450 3A4 [11] = target: T4, Cytochrome P450 3A4 (Homo sapiens, UniProt P08684); test: Induction of CYP3A4 in human Fa2N-4 cells up to 100 uM using testosterone as substrate incubated for 24 hrs followed by compound replacement for every 24 hrs during 72 hrs incubation period followed by substrate addition for 4 hrs by LC-MS analysis; assay type: ADME, cell-based
How it was run: (§2)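 Human Fa2N-4 cells exposed to compound to assess CYP3A4 and CYP1A2 induction. Five concentrations, single experiment in triplicate.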

[12] = Apparent permeability from apical side at pH 7.4 to basolateral side at pH 7.4 in human Caco2 cells a 10 uM after 30 to 120 mins by HPLC-MS analysis; assay type: ADME, cell-based; conditions: Caco-2, pH 7.4
Cytochrome P450 1A2 [13] = target: T5, Cytochrome P450 1A2 (Homo sapiens, UniProt P05177); test: Inhibition of recombinant human CYP1A2 using 3-cyano-7-ethoxycoumarin fluorescent substrate in presence of NADPH-generating system after 15 mins; assay type: ADME; how it was run: as §1
T5 sequence (P05177 whole entry): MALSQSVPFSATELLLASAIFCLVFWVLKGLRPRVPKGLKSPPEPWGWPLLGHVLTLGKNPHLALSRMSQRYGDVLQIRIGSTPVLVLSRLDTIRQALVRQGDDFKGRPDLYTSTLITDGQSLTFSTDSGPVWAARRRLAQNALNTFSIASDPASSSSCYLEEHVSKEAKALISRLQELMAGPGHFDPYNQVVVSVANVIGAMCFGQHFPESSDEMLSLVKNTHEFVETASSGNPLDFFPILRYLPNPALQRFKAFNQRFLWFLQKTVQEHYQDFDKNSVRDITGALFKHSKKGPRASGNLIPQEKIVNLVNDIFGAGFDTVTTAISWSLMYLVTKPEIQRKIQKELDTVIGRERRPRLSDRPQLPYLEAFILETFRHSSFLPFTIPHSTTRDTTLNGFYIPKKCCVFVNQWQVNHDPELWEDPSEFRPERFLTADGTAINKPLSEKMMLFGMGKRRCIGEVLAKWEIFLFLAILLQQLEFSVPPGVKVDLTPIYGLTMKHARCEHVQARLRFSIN

[14] = Apparent permeability from apical side at pH 6.5 to basolateral side at pH 7.4 in human Caco2 cells a 10 uM after 30 to 120 mins by HPLC-MS analysis; assay type: ADME, cell-based; conditions: Caco-2, pH 6.5
[15] = Drug metabolism in human liver microsomes assessed as metabolic rate at 10 uM after 30 mins by HPLC-MS analysis; assay type: ADME, Microsome; conditions: 0.5 h
Cytochrome P450 3A4 [16] = target: T4, Cytochrome P450 3A4; test: Inhibition of recombinant human CYP3A4 using 7-benzyloxyquinoline fluorescent substrate in presence of NADPH-generating system after 15 mins; assay type: ADME; how it was run: as §1
Cytochrome P450 1A2 [17] = target: T5, Cytochrome P450 1A2; test: Induction of CYP1A2 in human Fa2N-4 cells up to 100 uM using phenacetin as substrate incubated for 24 hrs followed by compound replacement for every 24 hrs during 72 hrs incubation period followed by substrate addition for 4 hrs by LC-MS analysis; assay type: ADME, cell-based; how it was run: as §2
Cytochrome P450 2D6 = Cytochrome P450 2D6 (Homo sapiens, UniProt P10635); test: Inhibition of recombinant human CYP2D6 using 3-(2-(N,N-diethyl-N-methylammonium)ethyl)-7-methoxy-4-methylcoumariniodide fluorescent substrate in presence of NADPH-generating system after 15 mins; assay type: ADME; how it was run: as §1
Cytochrome P450 2D6, sequence (P10635 whole entry): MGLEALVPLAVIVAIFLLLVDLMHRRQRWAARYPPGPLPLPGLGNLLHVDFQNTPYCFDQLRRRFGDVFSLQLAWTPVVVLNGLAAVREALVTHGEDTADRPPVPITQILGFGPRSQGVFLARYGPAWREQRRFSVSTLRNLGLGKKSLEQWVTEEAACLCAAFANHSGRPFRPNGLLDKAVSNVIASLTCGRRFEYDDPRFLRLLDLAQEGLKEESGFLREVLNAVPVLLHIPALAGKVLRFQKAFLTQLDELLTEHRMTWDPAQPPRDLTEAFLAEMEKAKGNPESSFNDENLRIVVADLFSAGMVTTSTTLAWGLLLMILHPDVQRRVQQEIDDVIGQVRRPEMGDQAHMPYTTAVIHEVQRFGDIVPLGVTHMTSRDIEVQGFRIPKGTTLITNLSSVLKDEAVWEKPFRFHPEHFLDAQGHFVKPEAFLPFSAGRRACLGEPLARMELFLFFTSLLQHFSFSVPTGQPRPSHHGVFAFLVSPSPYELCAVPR

T1 sequence (P43116 whole entry): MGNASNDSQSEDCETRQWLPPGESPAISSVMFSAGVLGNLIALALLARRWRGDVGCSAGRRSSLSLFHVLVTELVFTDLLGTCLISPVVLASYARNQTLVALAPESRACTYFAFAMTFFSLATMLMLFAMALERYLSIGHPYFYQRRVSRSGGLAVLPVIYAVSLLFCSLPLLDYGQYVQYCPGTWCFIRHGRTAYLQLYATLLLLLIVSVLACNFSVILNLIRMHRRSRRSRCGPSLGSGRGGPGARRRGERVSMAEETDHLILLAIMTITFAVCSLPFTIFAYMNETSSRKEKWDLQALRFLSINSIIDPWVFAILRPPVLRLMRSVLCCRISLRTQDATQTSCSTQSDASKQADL
Prostaglandin E2 receptor EP4 subtype, sequence (P35408 whole entry): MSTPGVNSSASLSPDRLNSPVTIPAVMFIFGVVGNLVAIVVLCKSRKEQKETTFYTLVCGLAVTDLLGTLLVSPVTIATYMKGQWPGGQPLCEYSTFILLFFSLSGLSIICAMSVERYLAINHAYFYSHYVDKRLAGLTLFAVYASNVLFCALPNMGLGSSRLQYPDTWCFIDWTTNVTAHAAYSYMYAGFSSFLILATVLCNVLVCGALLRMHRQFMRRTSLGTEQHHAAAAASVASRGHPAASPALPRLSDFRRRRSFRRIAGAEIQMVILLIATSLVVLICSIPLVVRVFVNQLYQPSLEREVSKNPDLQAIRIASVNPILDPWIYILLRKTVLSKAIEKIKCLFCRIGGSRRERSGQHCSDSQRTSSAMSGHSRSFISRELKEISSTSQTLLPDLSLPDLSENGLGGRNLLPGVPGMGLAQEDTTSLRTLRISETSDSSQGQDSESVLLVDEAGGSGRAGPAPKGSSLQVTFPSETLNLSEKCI
T4 sequence (P08684 whole entry): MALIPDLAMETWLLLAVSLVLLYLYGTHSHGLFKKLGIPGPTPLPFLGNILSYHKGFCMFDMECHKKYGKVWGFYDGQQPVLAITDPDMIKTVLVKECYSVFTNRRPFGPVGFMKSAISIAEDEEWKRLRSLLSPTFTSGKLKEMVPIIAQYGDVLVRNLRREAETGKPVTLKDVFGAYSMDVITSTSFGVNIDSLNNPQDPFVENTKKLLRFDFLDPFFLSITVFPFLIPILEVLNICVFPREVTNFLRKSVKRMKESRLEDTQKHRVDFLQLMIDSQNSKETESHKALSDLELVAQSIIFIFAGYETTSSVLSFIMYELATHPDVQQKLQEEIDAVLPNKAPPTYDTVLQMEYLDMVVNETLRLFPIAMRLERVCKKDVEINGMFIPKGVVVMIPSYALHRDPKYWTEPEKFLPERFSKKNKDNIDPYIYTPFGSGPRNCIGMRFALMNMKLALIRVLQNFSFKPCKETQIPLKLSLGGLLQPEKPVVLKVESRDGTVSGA
Cytochrome P450 2C19, sequence (P33261 whole entry, canonical isoform): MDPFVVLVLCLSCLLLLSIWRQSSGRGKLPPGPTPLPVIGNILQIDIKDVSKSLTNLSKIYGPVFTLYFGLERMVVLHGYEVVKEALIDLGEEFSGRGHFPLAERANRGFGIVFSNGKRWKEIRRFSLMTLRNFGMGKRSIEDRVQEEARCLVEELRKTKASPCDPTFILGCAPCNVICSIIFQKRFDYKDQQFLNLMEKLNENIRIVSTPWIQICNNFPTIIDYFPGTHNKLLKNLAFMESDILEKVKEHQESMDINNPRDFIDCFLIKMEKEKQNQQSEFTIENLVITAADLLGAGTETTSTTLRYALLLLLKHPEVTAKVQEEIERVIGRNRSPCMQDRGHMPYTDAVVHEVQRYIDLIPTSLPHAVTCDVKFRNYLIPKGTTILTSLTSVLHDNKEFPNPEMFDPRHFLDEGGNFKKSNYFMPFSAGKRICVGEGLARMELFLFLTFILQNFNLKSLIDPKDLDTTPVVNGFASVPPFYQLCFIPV
Cytochrome P450 2C9, sequence (P11712 whole entry): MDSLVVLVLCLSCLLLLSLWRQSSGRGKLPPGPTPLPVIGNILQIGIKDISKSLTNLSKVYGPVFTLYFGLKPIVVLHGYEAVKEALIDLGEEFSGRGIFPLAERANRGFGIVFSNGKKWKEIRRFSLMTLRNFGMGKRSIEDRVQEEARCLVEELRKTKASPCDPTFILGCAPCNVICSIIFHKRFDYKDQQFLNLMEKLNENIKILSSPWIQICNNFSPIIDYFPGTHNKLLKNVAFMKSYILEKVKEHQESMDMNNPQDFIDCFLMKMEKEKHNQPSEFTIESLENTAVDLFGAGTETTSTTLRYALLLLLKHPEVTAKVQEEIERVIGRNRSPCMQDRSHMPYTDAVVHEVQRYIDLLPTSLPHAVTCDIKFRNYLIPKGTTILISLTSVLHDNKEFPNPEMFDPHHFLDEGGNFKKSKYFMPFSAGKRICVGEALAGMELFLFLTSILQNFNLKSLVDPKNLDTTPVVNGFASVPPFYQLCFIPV

CC(C)(C)c1ccc(CN(Cc2cccc3oc(C(=O)O)cc23)S(=O)(=O)c2cccnc2)cc1
Ki [1]: 0.015 µM

CC(C)(C)c1ccc(CN(Cc2ccc3cc(C(=O)O)oc3c2)S(=O)(=O)c2cccnc2)cc1
Ki [1]: 0.433 µM

O=C(O)CNc1cccc(CN(Cc2ccc(-n3cncn3)cc2)S(=O)(=O)c2cccnc2)n1
EC50 [2]: 0.043 µM

O=C(O)CNc1cccc(CN(Cc2ccc(-c3ccc(F)cc3)cc2)S(=O)(=O)c2cccnc2)n1
EC50 [2]: 0.035 µM

O=C(O)CNc1cccc(CN(Cc2ccc(C(F)(F)F)cc2)S(=O)(=O)c2cccnc2)n1
EC50 [2]: 0.119 µM

CC(C)(C)c1ccc(CN(Cc2cccc(NCCC(=O)O)n2)S(=O)(=O)c2cccnc2)cc1
EC50 [2]: 0.083 µM

CC(C)(C)c1ccc(CN(Cc2cccc(NCC(=O)O)n2)S(=O)(=O)c2cccc(Cl)c2)cc1
EC50 [2]: 0.62 µM

CC(C)C1(c2ccc(CN(Cc3cccc(NCC(=O)O)n3)S(=O)(=O)c3cccnc3)cc2)CC1
EC50 [2]: 0.018 µM

O=C(O)CNc1cccc(CN(Cc2ccc(C3CCCCC3)cc2)S(=O)(=O)c2cccnc2)n1
EC50 [2]: 0.029 µM

O=C(O)CNc1cccc(CN(Cc2ccc(-c3ccccn3)cc2)S(=O)(=O)c2cccnc2)n1
EC50 [2]: 0.0016 µM

CC(C)(C)c1ccc(CN(Cc2cccc(NCC(=O)O)n2)S(=O)(=O)c2ccccc2Cl)cc1
EC50 [2]: > 1 µM

O=C(O)CNc1cccc(CN(Cc2ccc(-c3ccnnc3)cc2)S(=O)(=O)c2cccnc2)n1
EC50 [2]: 0.307 µM

CC(C)(C)C1CCC(CN(Cc2cccc(NCC(=O)O)n2)S(=O)(=O)c2cccnc2)CC1 (stereo unspecified)
EC50 [2]: 0.649 µM

CN(CC(=O)O)c1cccc(CN(Cc2ccc(C(C)(C)C)cc2)S(=O)(=O)c2cccnc2)n1
EC50 [2]: 0.283 µM

CC(C)(C)c1ccc(CN(Cc2csc(NCC(=O)O)n2)S(=O)(=O)c2cccnc2)cc1
EC50 [2]: 0.36 µM

CC(C)(C)c1ccc(CN(Cc2ccc3ccn(CC(=O)O)c3c2)S(=O)(=O)c2cccnc2)cc1
EC50 [2]: > 1 µM

O=C(O)CNc1cccc(CN(Cc2ccc(-c3ccc(Cl)cc3)cc2)S(=O)(=O)c2cccnc2)n1
EC50 [2]: 0.075 µM

O=C(O)CNc1cccc(CN(CCCCCc2ccccc2)S(=O)(=O)c2cccnc2)n1
EC50 [2]: 0.118 µM

COc1ccc(S(=O)(=O)N(Cc2ccc(C(C)(C)C)cc2)Cc2cccc(NCC(=O)O)n2)cc1
EC50 [2]: 0.019 µM

CC(C)(C)c1ccc(CN(Cc2cccc(NCC(=O)O)n2)S(C)(=O)=O)cc1
EC50 [2]: 0.091 µM

CC(C)(C)c1ccc(CN(Cc2cccc(NCC(=O)O)n2)S(=O)(=O)c2ccccc2F)cc1
EC50 [2]: 0.045 µM

CC(C)(C)c1cccc(CN(Cc2cccc(NCC(=O)O)n2)S(=O)(=O)c2cccnc2)c1
EC50 [2]: 0.109 µM

CC(C)(C)c1ccc(CN(Cc2ccnc(NCC(=O)O)c2)S(=O)(=O)c2cccnc2)cc1
EC50 [2]: > 1 µM

CC(C)(C)c1ccc(CN(Cc2cc(NCC(=O)O)ccn2)S(=O)(=O)c2cccnc2)cc1
EC50 [2]: > 1 µM

CCC1(c2ccc(CN(Cc3cccc(NCC(=O)O)n3)S(=O)(=O)c3cccnc3)cc2)CCC1
EC50 [2]: 0.013 µM

CCCCC[C@H](O)/C=C/[C@H]1[C@H](O)CC(=O)[C@@H]1C/C=C\CCCC(=O)O [DINOPROSTONE]
IC50 [3]: < 0.03 µM

CC(C)OC(=O)CNc1cccc(CN(Cc2ccc(-n3cccn3)cc2)S(=O)(=O)c2cccnc2)n1 [OMIDENEPAG ISOPROPYL]
Activity (Cynomolgus monkey [4]): Active
IC50 [5]: > 10 µM
Activity (Cynomolgus monkey [6]): Dose-dependent effect
IC50 [1]: 4.18 µM
Papp at 5 h, 100 µM [7]: 28 ×10⁻⁶ cm/s
IC50 [8]: > 10 µM
IC50 [3]: > 10 µM

O=C(O)CNc1cccc(CN(Cc2ccc(-n3cccn3)cc2)S(=O)(=O)c2cccnc2)n1 [OMIDENEPAG]
IC50 (Cytochrome P450 2C19): > 20 µM
IC50 [5]: > 10 µM
Ratio EC50 [9]: > 10
IC50 [1]: 0.01 µM
IC50 (Cytochrome P450 2C9): > 20 µM
Papp at 5 h, 100 µM [7]: 0.9 ×10⁻⁶ cm/s
Activity (Cynomolgus monkey [10]): Active
Activity (Cytochrome P450 3A4 [11]): Not Active
Papp A→B at 10 µM [12]: 0.28 ×10⁻⁶ cm/s
IC50 (Cytochrome P450 1A2 [13]): > 20 µM
IC50 [8]: 5.48 µM
EC50 [2]: 0.0011 µM
Papp A→B at 10 µM [14]: 0.59 ×10⁻⁶ cm/s
Drug metabolism [15]: 57 pmol/min/mg
IC50 (Cytochrome P450 3A4 [16]): > 20 µM
IC50 [3]: > 10 µM
Activity (Cytochrome P450 1A2 [17]): Not Active
IC50 (Cytochrome P450 2D6): > 20 µM

— ChEMBL document CHEMBL4325826, “Identification of a Selective, Non-Prostanoid EP2 Receptor Agonist for the Treatment of Glaucoma: Omidenepag and its Prodrug Omidenepag Isopropyl” (J Med Chem, 2018)
